Measured values as given in ChEMBL document CHEMBL1821643, “Oleanane-type triterpenoids from the leaves and twigs of Fatsia polycarpa” (J Nat Prod, 2011).
Converted amounts (≈) assume the structure as drawn. The source made the active and inactive calls. The calls are words filed in the database; no cut-off is given here.

Experiments:
[1] = system: Escherichia coli; test: Antimicrobial activity against Escherichia coli ATCC 35150 after 24 hrs by broth microdilution method
[2] = system: Helicobacter pylori; test: Antimicrobial activity against Helicobacter pylori ATCC 700392; type: functional
[3] = system: Listeria monocytogenes; test: Antimicrobial activity against Listeria monocytogenes ATCC 7644 after 24 hrs by broth microdilution method; type: functional, organism-based
Summary of the method: (§1)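 MIC by broth microdilution per CLSI guidelines. Strains grown on nutrient agar at 37 °C for 24 h. Inoculum prepared in normal saline against a 0.5 McFarland standard, final density 5 × 10^5 cfu/mL. Compounds dissolved in DMSO, then nutrient broth. 2-fold serial dilutions from 128 down to 0.25 μg/mL. Ampicillin column as positive control.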

[4] = system: Hepatitis B virus; test: Antiviral activity against Hepatitis B virus infected in human HepG2(2.2.15) cells assessed as reduction of HBsAg secretion by enzyme immunoassay; type: functional, organism-based
Summary of the method: (§2)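 HepG2 2.2.15 cells grown in modified Eagle's medium with 10% FBS, no antibiotics, 37 °C, 5% CO2. Confluent cultures treated at nontoxic concentrations in medium with 2% FBS, renewed every 3 days. Medium collected at day 6; HBsAg and HBeAg measured by enzyme immunoassay. Values relative to 0.1% DMSO control. IFN-alpha as positive control.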

[5] = system: Salmonella enterica subsp. enterica; test: Antimicrobial activity against Salmonella enterica ATCC 13311 after 24 hrs by broth microdilution method; type: functional, organism-based
Summary of the method: as §1

[6] = system: Hepatitis B virus; test: Antiviral activity against Hepatitis B virus infected in human HepG2(2.2.15) cells assessed as reduction of HBeAg secretion by enzyme immunoassay; type: functional, organism-based
Summary of the method: as §2

[7] = system: Enterococcus faecalis; test: Antimicrobial activity against Enterococcus faecalis ATCC 29212 after 24 hrs by broth microdilution method; type: functional, organism-based
Summary of the method: as §1

[8] = system: Bacillus cereus; test: Antimicrobial activity against Bacillus cereus ATCC 9139 after 24 hrs by broth microdilution method; type: functional; conditions: ATCC 9139, 24 h
Summary of the method: as §1

[9] = Cytotoxicity against human HepG2(2.2.15) cells after 3 days by MTS assay; type: functional, cell-based; conditions: HepG2 2.2.15, 72 h
Summary of the method: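 HepG2 2.2.15 cells exposed for 3 days to 2-fold serial dilutions, 1.25–40 μg/mL. Viability read by MTS assay, in triplicate. Expressed as percentage of untreated control. Fluorouracil as positive control.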

[10] = system: Pseudomonas aeruginosa; test: Antimicrobial activity against Pseudomonas aeruginosa ATCC 27853 after 24 hrs by broth microdilution method; type: functional, organism-based
Summary of the method: as §1

[11] = system: AGS; test: Cytotoxicity against human AGS cells; type: functional, cell-based
[12] = system: Staphylococcus aureus; test: Antimicrobial activity against Staphylococcus aureus ATCC 29213 after 24 hrs by broth microdilution method; type: functional; conditions: ATCC 29213, 24 h
Summary of the method: as §1

Structure (SMILES) | MIC [1] | MIC [3] | MIC [5] | MIC [7] | MIC [8] | MIC [10] | MIC [12] | MBC [2] | inhibition [4] | inhibition [6] | IC50 [9] | IC50 [11]
CC1(C)CC[C@]2(C(=O)O)CC[C@]3(C)C(=CC=C4[C@@]5(C)CC[C@@H](O)C(C)(C)[C@@H]5CC[C@]43C)[C@@H]2C1 [FATSICARPAIN D] | inactive | inactive | inactive | inactive | 8 µg/mL (≈ 17.6 µM) | inactive |  | 64 µg/mL (≈ 141 µM) | inactive | inactive | 28.8 µM | 42.8 µM
CC1(C)CC[C@]2(C(=O)O)CC[C@]3(C)C(=C2C1)C=C[C@@H]1[C@@]2(C)CC[C@@H](O)C(C)(C)[C@@H]2CC[C@]13C | inactive | inactive | inactive | inactive |  | inactive |  | 128 µg/mL (≈ 282 µM) | inactive | inactive | > 50 µM | > 50 µM
CC1(C)CC[C@]2(C(=O)O)CC[C@]3(C)C(=C2C1)C=C[C@@H]1[C@@]2(C)CC[C@@H](O)[C@@](C)(CO)[C@@H]2CC[C@]13C [FATSICARPAIN A] | inactive | inactive | inactive | inactive | 32 µg/mL (≈ 68 µM) | inactive |  | 64 µg/mL (≈ 136 µM) | inactive | inactive | 18.9 µM | 10.1 µM
CC1(C)CC[C@]2(C(=O)O)CC[C@]3(C)C(=C2C1)C=C[C@@H]1[C@@]2(C)CC[C@H](OS(=O)(=O)O)C(C)(C)[C@@H]2CC[C@]13C [FATSICARPAIN B] | inactive | inactive | inactive | inactive |  | inactive |  | 128 µg/mL (≈ 239 µM) | inactive | inactive | > 50 µM | > 50 µM
CC1(C)CC[C@]2(C(=O)O)CC[C@]3(C)C(=C2C1)C=C[C@@H]1[C@@]2(C)CC[C@@H](O)[C@@](C)(C=O)[C@@H]2CC[C@]13C [FATSICARPAIN C] | inactive | inactive | inactive | inactive | 32 µg/mL (≈ 68.3 µM) | inactive | 64 µg/mL (≈ 137 µM) | 64 µg/mL (≈ 137 µM) | inactive | inactive | 16.7 µM | > 50 µM
CC1(C)CC[C@@]23CC[C@]4(C)[C@@](C=C[C@@H]5[C@@]6(C)CC[C@@H](O)C(C)(C)[C@@H]6CC[C@]54C)(OC2=O)[C@@H]3C1 | inactive | inactive | inactive | inactive |  | inactive |  | > 128 µg/mL | inactive | inactive | > 50 µM | 9 µM

Now from value to compound, other results behind:

MIC [1] | MIC [3] | MIC [5] | MIC [7] | MIC [8] | MIC [10] | MIC [12] | Structure (SMILES) | MBC [2] | inhibition [4] | inhibition [6] | IC50 [9] | IC50 [11]
inactive | inactive | inactive | inactive | 2 µg/mL (≈ 4.11 µM) | inactive |  | CO[C@@H]1C=C2[C@@H]3CC(C)(C)CC[C@]3(C(=O)O)CC[C@@]2(C)[C@]2(C)CC[C@H]3C(C)(C)[C@H](O)CC[C@]3(C)[C@@H]12 [FATSICARPAIN F] | 64 µg/mL (≈ 131 µM) | inactive | inactive | 23.9 µM | > 50 µM
inactive | inactive | inactive | inactive |  | inactive |  | CC1(C)CC[C@@]23CC[C@]4(C)[C@@](C=C[C@@H]5[C@@]6(C)CC[C@@H](O)[C@@](C)(CO)[C@@H]6CC[C@]54C)(OC2=O)[C@@H]3C1 [FATSICARPAIN G] | 64 µg/mL (≈ 136 µM) | inactive | inactive | 29.2 µM | 33.2 µM
inactive | inactive | inactive | inactive | 64 µg/mL (≈ 135 µM) | inactive |  | CC1(C)C=C2[C@H]3C[C@@H](O)[C@@H]4[C@@]5(C)CC[C@@H](O)C(C)(C)[C@@H]5CC[C@@]4(C)[C@]3(C)CC[C@@]2(C(=O)O)CC1 [FATSICARPAIN E] | 128 µg/mL (≈ 271 µM) | inactive | inactive | > 50 µM | 47.6 µM
